We go through 93 molecules from PubChem BioAssay AID809 (SRMLSC, 2007).

This assay deals with S. cerevisiae DeaD BB579, nicotinamide rescue growth, OD615 48 h. The experiment in a line: rescue of nicotinamide-suppressed growth of yeast BB579, dose response, yeast lifespan extension project, S. cerevisiae (AID 809). A digest of the protocol: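 System: Saccharomyces cerevisiae DeaD strain BB579, log-phase cells | Buffer or medium: CSMM-D glucose restrictive medium | Timing: 4 h pre-incubation, 48 h exposure at 30 °C | Technique: OD615 absorbance | Evaluation: Culture growth as lifespan proxy | Compound: 0.078–10 µM compound, 0.5% DMSO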

Molecules are shown by their SMILES. The source made the active and inactive calls.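 Rule for the calls: active = EC50 for reversing nicotinamide-shortened yeast lifespan at or below a set limit; inactive = EC50 above that limit.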

As usually defined, the EC50 is the concentration at which the effect is half-maximal. Regarding `COC(=O)CSc1ncccc1-c1nc2ccccc2[nH]1`, the EC50 is > 10 µM (inactive). Under `CCCC(=Nc1ccccc1)C1=C(O)C(C(=O)OC)C(C)(C)CC1=O` (stereo not drawn) stands 5.99 µM; under `CCCCn1c(=O)c(C(=O)Nc2cnccn2)c(O)c2ccccc21`, 3.01 µM; under `CCN(CCO)C(=O)C12CCC(C)(C(=O)C1)C2(C)C` (stereo not drawn), > 10 µM (inactive). Under `COc1ccc(-c2cc(C(F)(F)F)nc(S(C)(=O)=O)n2)cc1` stands 6.1 µM; under `COc1ccc(CC(=O)Nc2ccc3c(c2)CCC3)cc1S(=O)(=O)N1CCOCC1`, > 10 µM (inactive); under `COC(=O)C1=C(C(=O)OC)C(c2cc(Br)ccc2O)c2sc(=O)[nH]c2S1` (stereo not drawn), 4.75 µM. As to `CN1CCC2(CC1)C(C#N)=C(N)NC(S)=C2C#N`, the EC50 is > 10 µM (inactive). Regarding `C=C1C(=O)C=C2CN(C(=O)c3ccccc3)[C@@](Cc3ccc(F)cc3)(C(=O)OC)[C@@H]12`, the EC50 was > 10 µM (inactive). Under `O=c1[nH]c2ccccc2nc1Cc1ccccc1` stands > 10 µM (inactive).

On to `COc1ccc(C2CC23N=C(c2ccccc2)OC3=O)cc1` (stereo not drawn), for which the EC50 was > 10 µM (inactive). For the molecule `O=C1NCC2=C1C(c1ccc(Br)cc1)Nc1ccccc1N2` (stereo not drawn), the EC50 is 6.26 µM. Then `O=C(/C(=C/O)N=Nc1ccc(Cl)cc1)c1ccncc1`, with 2.64 µM; and `CC1CC(C)CN(S(=O)(=O)c2cccc(C(=O)N3C(=O)c4cccc(N)c4C3=O)c2)C1` (stereo not drawn), with 4.71 µM. Consider `CC[n+]1ccc(C[n+]2ccccc2)c2ccccc21`, for which the EC50 is > 10 µM (inactive). Regarding `COc1cccc(/C=C/C(=O)c2c(O)cc(C)oc2=O)c1O`, the EC50 is > 10 µM (inactive). Under `O=C(NCc1ccco1)c1c(O)c2cccc3c2n(c1=O)CCC3` stands 5.98 µM; under `Cc1cc(C)cc(CC2CC(=O)N(c3ccc(Cl)cn3)C2=O)c1` (stereo not drawn), > 10 µM (inactive). Then `O=S1(=O)C=C(Sc2nnc(-c3ccccc3)o2)c2ccccc21`, with 9.27 µM; and `O=c1c2[nH]c3ccccc3c2ncn1Cc1ccco1`, with > 10 µM (inactive). `O=C(/C=C(\O)c1ccc(Cl)cc1)C(=O)NNC(=O)C(O)(c1ccccc1)c1ccccc1`: the EC50 is 2.75 µM. For `CC(C)c1noc2ncc(C(=O)c3cc(Cl)cc(Cl)c3O)cc12`, the EC50 was > 10 µM (inactive). Take `COc1ccc(O)c(C(=O)c2cc(C#N)c(=O)n(CC3CCCO3)c2)c1` (stereo not drawn): the EC50 is 8.21 µM.

`CC(=O)Oc1ccc(N(C(C)=O)S(=O)(=O)c2ccc(C)c([N+](=O)[O-])c2)cc1`: the EC50 is > 10 µM (inactive). Then `COc1cc(OC)cc(-c2nc3ccccc3c(=O)n2OC(=O)c2ccccc2C)c1`, with > 10 µM (inactive). Under `CCCCSc1[nH]c(=O)c(C(=O)OCC)cc1C#N` stands 6.45 µM. Regarding `O=S(=O)(Nc1cccc2c1CCCC2)c1ccc(Cl)cc1`, the EC50 was > 10 µM (inactive). Take `O=C(NC(=S)NNC(=O)c1ccccc1O)c1ccco1`: the EC50 is 6.02 µM. Under `O=C(Oc1cc(=O)n2ccccc2n1)c1ccccc1` stands 7.19 µM; under `CCC1C/C(=C\c2cccnc2)C(=O)/C(=C/c2cccnc2)C1` (stereo not drawn), 3.17 µM; under `CC(=O)N1CCN(CCN=CC2=C(O)CC(c3cccs3)CC2=O)CC1` (stereo not drawn), > 10 µM (inactive). Then `O=[N+]([O-])c1cc(S(=O)(=O)N2CCCCCC2)ccc1F`, with 5.18 µM. Consider `Cc1n[nH]c(=O)n1-c1cccc(C(F)(F)F)c1`, for which the EC50 is > 10 µM (inactive). For `O=C(CCl)N1c2ccccc2OCC1c1ccccc1` (stereo not drawn), the EC50 is 9.75 µM. Consider `Cc1ccc(CNc2nc3ccccc3s2)s1`, for which the EC50 was > 10 µM (inactive). Under `CC1(C)CC2c3cccc(C(=O)O)c3C(=O)N2c2c1ccc1ccccc21` (stereo not drawn) stands 2.84 µM; under `O=Cc1cccn1-c1sc2c(c1C(=O)O)CCCC2`, > 10 µM (inactive); under `O=C(/C(=C/c1ccccc1)n1cncn1)c1ccc(Cl)cc1Cl`, 1.07 µM. On to `CCCn1c(C)cc(C(=O)COc2ncnc3sccc23)c1C`, for which the EC50 is 5.05 µM. Under `CC1=NN(c2ccc(C(F)(F)F)cn2)C(=O)C1` stands > 10 µM (inactive). For `O=C(NCCc1ccccn1)C(F)(F)C(F)(F)C(F)(F)C(F)(F)C(F)(F)C(F)(F)C(F)(F)C(F)F`, the EC50 is > 10 µM (inactive). For `CCOC(=O)c1cnc(-c2ccccc2)nc1Oc1ccc(Cl)cc1`, the EC50 was > 10 µM (inactive). As to `Nn1c(-c2ccccn2)nnc1-c1ccccn1`, the EC50 is > 10 µM (inactive). Under `O=C1/C(=N/n2cnnc2)c2ccccc2N1Cc1ccccc1` stands 9.61 µM; under `Cc1cc(NS(=O)(=O)c2ccc(CC(C)C)cc2)no1`, 6.25 µM. Then `CN1CCN(C(=S)Nc2cc([N+](=O)[O-])ccc2Cl)CC1`, with > 10 µM (inactive); and `COc1ccccc1-c1c(C)oc2cc(OC(=O)c3ccco3)ccc2c1=O`, with > 10 µM (inactive). Then `CC(=O)C(C(C)=O)c1c(Cl)c(O)c(O)c2c(C(=O)c3ccccc3)coc12`, with > 10 µM (inactive); and `CC(c1ccco1)N(C(=O)c1ccccc1NS(=O)(=O)c1cc([N+](=O)[O-])ccc1Cl)c1ccccn1` (stereo not drawn), with 9.17 µM; and `CCCNC(=O)CCC(NS(=O)(=O)c1ccc(C)cc1)C(=O)NCCC` (stereo not drawn), with > 10 µM (inactive). As to `CCC(C)OC(=O)C1C(c2ccccc2)C(C(=O)O)C1c1ccccc1` (stereo not drawn), the EC50 is 8.26 µM.

As to `CC(=O)Oc1ccccc1N1C(=O)c2ccc(C(=O)O)cc2C1=O`, the EC50 is > 10 µM (inactive). For `COc1ccc(/C=C/C(=O)C2C(=O)C=C(C)OC2=O)cc1O` (stereo not drawn), the EC50 was 7.47 µM. Take `CC(=C1C(=O)c2ccccc2C1=O)N1CCN(C/C=C/c2ccccc2)CC1`: the EC50 was > 10 µM (inactive). With `COC(=O)C1=C(C(=O)OC)C(c2ccccc2O)c2sc(=O)[nH]c2S1` (stereo not drawn), the EC50 is 5.38 µM.

As to `CCc1[nH]nc2c1C(c1ccc(Br)s1)C(C#N)=C(N)O2` (stereo not drawn), the EC50 was 9.31 µM.

For the molecule `CCSc1nnc(NC(=O)CSc2nc(C)cc(C)n2)s1`, the EC50 is > 10 µM (inactive).

Consider `CCCCC(=O)Nc1ccc(C(=O)NNC(=S)NC(=O)c2cccs2)cc1`, for which the EC50 was 8.39 µM.

For the molecule `CS(=O)(=O)c1nc(-c2ccccc2)cc(C(F)(F)F)n1`, the EC50 was 3.32 µM. Under `Cc1ccc(N(C)C(=O)Oc2ccc(C(=O)c3ccc(Cl)cc3)cc2)cc1` stands > 10 µM (inactive); under `CCCCn1c(=O)c2c(O)cc(=O)oc2c2ccccc21`, 5.94 µM; under `CC(C)C(C(=O)O)N1C(=O)/C(=C/c2cccn2C)SC1=S` (stereo not drawn), 8.05 µM.

As for `CCCCCCCC(=O)N/N=C(/C)c1c(O)cc(C)oc1=O`, the EC50 was > 10 µM (inactive). For `CN(C)/C=C(/C(=O)c1ccc(Cl)cc1Cl)S(=O)(=O)c1ccccc1`, the EC50 was 5.3 µM.

As for `CC1(C)CC(=O)C(C(=O)Cc2ccccc2[N+](=O)[O-])C(=O)C1`, the EC50 was 4.3 µM. For `O=Cc1ccccc1OS(=O)(=O)c1ccccc1`, the EC50 was 9.56 µM. As for `Cc1ccc(N/C(C(Cl)=C(Cl)Cl)=C(/Cl)[N+](=O)[O-])c(C)c1`, the EC50 is 8.68 µM.

On to `O=S(=O)(ON(c1ccccc1)S(=O)(=O)c1ccccc1)c1ccccc1`, for which the EC50 is > 10 µM (inactive).

Take `C=C(C(=O)c1ccccc1)C(CC(=O)c1ccccc1)c1ccccc1` (stereo not drawn): the EC50 was 8.08 µM. Regarding `Cc1ccccc1Oc1cc(-n2ncc(Cl)c(Cl)c2=O)ncn1`, the EC50 is > 10 µM (inactive). As to `CCCc1[nH]nc2c1C(c1ccc(Br)s1)C(C#N)=C(N)O2` (stereo not drawn), the EC50 was 6.56 µM.

For the molecule `Cc1ccc(C(=O)OC2=CC(=O)CC(C)(C)C2)cc1`, the EC50 is 2.94 µM. Then `COc1ccc2c3c(cccc13)C(=O)N(O)C2=O`, with 2.08 µM; and `CS(=O)(=O)c1nc(-c2ccco2)cc(C(F)(F)F)n1`, with 4.01 µM; and `CN1C(=O)C(C(=O)Nc2ccccc2F)c2ccccc21` (stereo not drawn), with 9.71 µM.

`O=C(O)c1c[nH]c(=S)n1-c1ccc(F)cc1`: the EC50 is > 10 µM (inactive). Under `COc1ccc(C(CNC(=O)c2cccc(Br)c2)N2CCCC2)cc1` (stereo not drawn) stands > 10 µM (inactive); under `Cc1ccc(N(C(=O)CS(=O)CC(=O)Nc2ccc(F)cc2)C(C(=O)NC2CCCCC2)c2ccco2)cc1` (stereo not drawn), > 10 µM (inactive); under `CN1C/C(=C/c2cccnc2)C(=O)/C(=C/c2cccnc2)C1`, > 10 µM (inactive). Under `O=C(CS(=O)c1ccc(C(F)(F)F)cc1[N+](=O)[O-])Oc1ccccc1` (stereo not drawn) stands 5.19 µM. In the case of `CCOC(=O)CCS(=O)(=O)c1nc(-c2ccccc2)cc(C(F)(F)F)n1`, the EC50 was 1.13 µM. Then `CC1CCCN(c2nc3ccccc3nc2C(C#N)C(=O)OC2CCCCC2)C1` (stereo not drawn), with > 10 µM (inactive); and `CCCCOC(=O)n1c(=O)oc2cc(S(=O)(=O)N3CCCCC3)ccc21`, with > 10 µM (inactive); and `CC1Cc2ccccc2N1C(=O)Cn1cnc2ccccc2c1=O` (stereo not drawn), with 3.18 µM. On to `COc1cc(Br)cc(-c2nc3c(c(=O)[nH]c(=O)n3Cc3ccccc3)n2C)c1O`, for which the EC50 was > 10 µM (inactive). Then `CCOC(=O)C1C(=O)C(C(C)=O)C(=O)CC1CC(C)SCC` (stereo not drawn), with 2.06 µM; and `CC[n+]1c(/C=C2\C=C(C)CC(C)(C)C2)sc2ccccc21`, with > 10 µM (inactive); and `C=C(CC)C(=O)c1ccc(OCC(=O)O)c(Cl)c1Cl`, with 7.07 µM. Regarding `CC(c1ccccc1)N1CCn2c(nc3cc(NC(=O)c4cccs4)ccc32)C1` (stereo not drawn), the EC50 was 7.15 µM.

`N#Cc1ccc(-c2ccc(OCC(=O)NCCc3ccccc3)cc2)cc1`: the EC50 is > 10 µM (inactive). Then `CCCCn1c(NS(=O)(=O)c2ccc(C)cc2)c(C(=O)OCC)c2nc3ccccc3nc21`, with > 10 µM (inactive). With `ClC(Cl)(c1nnnn1-c1ccccc1)c1nnnn1-c1ccccc1`, the EC50 was > 10 µM (inactive).

`CS(=O)(=O)Oc1ccc(Br)cc1/C=C1/N=C(c2ccco2)OC1=O`: the EC50 was > 10 µM (inactive).
